# Test results as given in PMC4415995 (Advances in Therapy, 2015).
# Where two headings read alike, the source gives them in different places. Marks after values point to notes of the source that are not given here.
# Key:
# [1] = format: in vivo, human; settings: for AUC / AUC(0-inf) / Cmax / half-life / Tmax: human, plasma, oral; for Cmax: C max
# In short: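 Oral doses of 0.5–5 mg once daily for 7 days, given with 150 mL water before a standardized ~600 kcal breakfast. Venous blood was drawn pre-dose and 0.25–24 h after dosing on Days 1 and 7, and pre-breakfast on Days 9–11. Urine was pooled at 4 °C over intervals. Samples were stored at −70 °C. Parent and active O-deethyl metabolite were measured by solid-phase extraction and LC–MS/MS with deuterated internal standards. Parameters were non-compartmental; metabolite ratio was AUCτ(M2)/AUCτ(parent).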
# [2] = tested on: Japanese patients with T2DM; assay: Urinary glucose excretion; format: in vivo, human
# In short: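 Dosing was once daily, 0.5–5 mg or placebo, before a standardized ~600 kcal breakfast. Read-outs were 24-h cumulative UGE, total UGE and per-interval UGE rate, plus change from Day −1. LS mean difference vs placebo with 95% CI.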
# [3] = tested on: Japanese patients with T2DM; assay: Serum insulin concentrations, 7-day once-daily dosing; format: in vivo, human; settings: 0.5 mg OD
compound,measurement,setting,value
"CCOc1ccc(Cc2cc([C@@H]3S[C@H](CO)[C@@H](O)[C@H](O)[C@H]3O)c(OC)cc2C)cc1 [Luseogliflozin, (1S)-1,5-anhydro-1-[5-(4-ethoxybenzyl)-2-methoxy-4-methylphenyl]-1-thio-D-glucitol]",Ae0–24,"[1]; 0.5 mg luseogliflozin OD, Day 1, urine",3.76 ± 0.832 % of dose
same,Ae0–24,"[1]; 0.5 mg luseogliflozin OD, Day 7, urine",4.56 ± 1.04 % of dose
same,Ae0–24,"[1]; 1 mg luseogliflozin OD, Day 1, urine",4.06 ± 0.497 % of dose
same,Ae0–24,"[1]; 1 mg luseogliflozin OD, Day 7, urine",4.30 ± 0.875 % of dose
same,Ae0–24,"[1]; 2.5 mg luseogliflozin OD, Day 1, urine",4.51 ± 1.13 % of dose
same,Ae0–24,"[1]; 2.5 mg luseogliflozin OD, Day 7, urine",4.79 ± 1.09 % of dose
same,Ae0–24,"[1]; 5 mg luseogliflozin OD, Day 1, urine",4.11 ± 0.763 % of dose
same,Ae0–24,"[1]; 5 mg luseogliflozin OD, Day 7, urine",4.56 ± 0.617 % of dose
same,accumulation after multiple doses,[1]; AUCinf Day 1 vs AUCτ Day 7 comparable,does not accumulate
same,dose proportionality for C max and AUCτ (power model),"[1]; Day 7, 0.5-5 mg",dose proportionality
same,AUC,[1]; 0.5 mg,179 ± 32.6 ng·h/mL
same,AUC(0-inf),[1]; 0.5 mg,171 ± 38.4 ng·h/mL
same,Cmax,"[1]; 0.5 mg, 0.5 mg luseogliflozin OD, Day 1, plasma",21.9 ± 2.88 ng/mL
same,Cmax,"[1]; 0.5 mg, 0.5 mg luseogliflozin OD, Day 7, plasma",25.6 ± 4.25 ng/mL
same,half-life,"[1]; 0.5 mg, t 1/2, 0.5 mg luseogliflozin OD, Day 1, plasma",9.86 ± 1.57 h
same,half-life,"[1]; 0.5 mg, t 1/2, 0.5 mg luseogliflozin OD, Day 7, plasma",10.5 ± 1.03 h
same,Tmax,"[1]; 0.5 mg, t max, 0.5 mg luseogliflozin OD, Day 1, plasma",0.857 ± 0.556 h
same,Tmax,"[1]; 0.5 mg, t max, 0.5 mg luseogliflozin OD, Day 7, plasma",0.643 ± 0.244 h
same,AUC,[1]; 1 mg,370 ± 55.5 ng·h/mL
same,AUC(0-inf),[1]; 1 mg,357 ± 53.9 ng·h/mL
same,Cmax,"[1]; 1 mg, 1 mg luseogliflozin OD, Day 1, plasma",43.7 ± 10.8 ng/mL
same,Cmax,"[1]; 1 mg, 1 mg luseogliflozin OD, Day 7, plasma",52.3 ± 10.9 ng/mL
same,half-life,"[1]; 1 mg, t 1/2, 1 mg luseogliflozin OD, Day 1, plasma",9.61 ± 1.34 h
same,half-life,"[1]; 1 mg, t 1/2, 1 mg luseogliflozin OD, Day 7, plasma",10 ± 1.37 h
same,Tmax,"[1]; 1 mg, t max, 1 mg luseogliflozin OD, Day 1, plasma",0.688 ± 0.259 h
same,Tmax,"[1]; 1 mg, t max, 1 mg luseogliflozin OD, Day 7, plasma",0.688 ± 0.259 h
same,AUC,[1]; 2.5 mg,899 ± 148 ng·h/mL
same,AUC(0-inf),[1]; 2.5 mg,864 ± 132 ng·h/mL
same,Cmax,"[1]; 2.5 mg, 2.5 mg luseogliflozin OD, Day 1, plasma",119 ± 27 ng/mL
same,Cmax,"[1]; 2.5 mg, 2.5 mg luseogliflozin OD, Day 7, plasma",136 ± 42 ng/mL
same,half-life,"[1]; 2.5 mg, t 1/2, 2.5 mg luseogliflozin OD, Day 1, plasma",9.24 ± 0.928 h
same,half-life,"[1]; 2.5 mg, t 1/2, 2.5 mg luseogliflozin OD, Day 7, plasma",9.2 ± 0.71 h
same,Tmax,"[1]; 2.5 mg, t max, 2.5 mg luseogliflozin OD, Day 1, plasma",0.625 ± 0.354 h
same,Tmax,"[1]; 2.5 mg, t max, 2.5 mg luseogliflozin OD, Day 7, plasma",1 ± 0.886 h
same,AUC,[1]; 5 mg,1880 ± 318 ng·h/mL
same,AUC(0-inf),[1]; 5 mg,1690 ± 271 ng·h/mL
same,Cmax,"[1]; 5 mg, 5 mg luseogliflozin OD, Day 1, plasma",243 ± 45.7 ng/mL
same,half-life,"[1]; 5 mg, t 1/2, 5 mg luseogliflozin OD, Day 1, plasma",8.96 ± 1.11 h
same,half-life,"[1]; 5 mg, t 1/2, 5 mg luseogliflozin OD, Day 7, plasma",9.54 ± 1.26 h
same,Tmax,"[1]; 5 mg, t max, 5 mg luseogliflozin OD, Day 1, plasma",0.625 ± 0.231 h
same,Tmax,"[1]; 5 mg, t max, 5 mg luseogliflozin OD, Day 7, plasma",0.688 ± 0.259 h
same,half-life,"[1]; mean t 1/2, all four doses (0.5-5 mg)",~10 h
same,Tmax,"[1]; t max (mean), across 0.5-5 mg doses, Days 1 and 7, plasma",0.625 to 1 h
same,UGE0–24h,"[2]; 0.5 mg OD, Day 1",81.5 ± 33.2 g
same,UGE0–24h LS mean difference vs placebo (95% CI),"[2]; 0.5 mg OD, Day 1","46.4 (32.9, 60.0)* g"
same,Least-squares mean difference in 24-h UGE vs placebo,"[2]; 0.5 mg OD, Day 7",49.2 g/day
same,UGE0–24h,"[2]; 0.5 mg OD, Day 7",81.7 ± 30.1 g
same,UGE0–24h LS mean difference vs placebo (95% CI),"[2]; 0.5 mg OD, Day 7","49.2 (27.9, 70.5)* g"
same,UGE0–24h LS mean difference vs placebo (95% CI),"[2]; 0.5 mg OD, Day 7, listed as luseogliflozin",49.2 g
same,UGE0–24h,"[2]; 1 mg OD, Day 1",75.1 ± 23.3 g
same,UGE0–24h LS mean difference vs placebo (95% CI),"[2]; 1 mg OD, Day 1","58.9 (45.7, 72.1)* g"
same,Least-squares mean difference in 24-h UGE vs placebo,"[2]; 1 mg OD, Day 7",66.5 g/day
same,UGE0–24h,"[2]; 1 mg OD, Day 7",85.3 ± 18.8 g
same,UGE0–24h LS mean difference vs placebo (95% CI),"[2]; 1 mg OD, Day 7","66.5 (45.8, 87.1)* g"
same,UGE0–24h LS mean difference vs placebo (95% CI),"[2]; 1 mg OD, Day 7, listed as luseogliflozin",66.5 g
same,UGE0–24h,"[2]; 2.5 mg OD, Day 1",139 ± 31.1 g
same,UGE0–24h LS mean difference vs placebo (95% CI),"[2]; 2.5 mg OD, Day 1","91.7 (78.1, 105)* g"
same,Least-squares mean difference in 24-h UGE vs placebo,"[2]; 2.5 mg OD, Day 7",89.4 g/day
same,UGE0–24h,"[2]; 2.5 mg OD, Day 7",131 ± 29.9 g
same,UGE0–24h LS mean difference vs placebo (95% CI),"[2]; 2.5 mg OD, Day 7","89.4 (68.2, 111)* g"
same,UGE0–24h LS mean difference vs placebo (95% CI),"[2]; 2.5 mg OD, Day 7, listed as luseogliflozin",89.4 g
same,energy loss equivalent to the increase in UGE,[2]; 5 mg OD,approximately 400 kcal
same,increase in UGE,[2]; 5 mg OD,about 100 g glucose/day
same,UGE0–24h,"[2]; 5 mg OD, Day 1",116 ± 29.0 g
same,UGE0–24h LS mean difference vs placebo (95% CI),"[2]; 5 mg OD, Day 1","101 (87.6, 114)* g"
same,Least-squares mean difference in 24-h UGE vs placebo,"[2]; 5 mg OD, Day 7",101 g/day
same,UGE0–24h,"[2]; 5 mg OD, Day 7",120 ± 33.1 g
same,UGE0–24h LS mean difference vs placebo (95% CI),"[2]; 5 mg OD, Day 7","101 (80.7, 122)* g"
same,UGE0–24h LS mean difference vs placebo (95% CI),"[2]; 5 mg OD, Day 7, listed as luseogliflozin",101 g
same,time for UGE to return toward the baseline value after treatment discontinuation,[2]; each dose group,1 to 3 days
same,Serum insulin AUC0–4h (after breakfast),[3]; Day 1,95.0 ± 33.9 μIU h/mL
same,Serum insulin AUC0–4h (after breakfast) LS mean difference vs placebo (95% CI),[3]; Day 1,"−13.8 (−43.1, 15.6) μIU h/mL"
same,Serum insulin AUC0–4h (after breakfast),[3]; Day 7,81.4 ± 39.4 μIU h/mL
